The source made the active and inactive calls. The rule behind the calls is not given here.
Assays:
Mus musculus [1] = assay: Inhibition of LPS-induced serum IL-1beta production in C57BL/6 mouse at 10 mg/kg, ip pretreated before LPS challenge and measured after […] post LPS challenge by ELISA; type: functional, organism-based
Mus musculus [2] = assay: Inhibition of LPS-induced serum TNFalpha production in C57BL/6 mouse at 10 mg/kg, ip pretreated before LPS challenge and measured after […] post LPS challenge by ELISA; type: functional, organism-based
Mus musculus [3] = assay: Inhibition of LPS-induced serum IL-1beta production in nlrp3-/- C57BL/6 mouse at 10 mg/kg, ip pretreated before LPS challenge and measured after […] post LPS challenge by ELISA; type: functional, organism-based
[4] = Toxicity in human hCMEC/D3 cells assessed as reduction in cell viability at 20 uM; type: cell-based; conditions: hcmec/d3, 20 µM
In short: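 hCMEC/D3 cells (passage 25-35, EGM-2-based media) exposed to compound at 20 μM for 2 h; viability read by Live/Dead staining. Mean ± SEM from 3 independent experiments, ≥triplicates each.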

C#CCNS(=O)(=O)c1ccc(CCN(Cc2cc(Cl)ccc2OC)C(=O)C=C)cc1
inhibition (Mus musculus [1]): Active
inhibition (Mus musculus [2]): Active

C#CCNS(=O)(=O)c1ccc(CCN(Cc2cc(Cl)ccc2OCCC)C(=O)Cc2ccsc2)cc1
inhibition (Mus musculus [1]): Active
inhibition (Mus musculus [2]): inactive
inhibition (Mus musculus [3]): inactive
Activity [4]: Non-Toxic

CC(C)(O)c1coc(S(=O)(=O)NC(=O)Nc2c3c(cc4c2CCC4)CCC3)c1
inhibition (Mus musculus [1]): Active
